# A selection: hits, their analogues and other compounds. The true share with any hit is near 3.1%.
# GPR7 antagonist – GPR7 receptor antagonists, primary screen, cell-based, fluorescence, single concentration. Neuropeptides B/W receptor type 1 (Homo sapiens), P48145. GPR7-expressing cells, fluorescence antagonist assay. inhibition, % at 4.4 µM. hit rate 1.1% among 290,000. AID 1861, 2009; in the data active = inhibition above about 16%, passing the limit was not always enough;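 note: cells stimulated with the agonist NPW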
# OX1R antag-1 – OX1R (HCRTR1) antagonists, primary screen, fluorescence, CHO/OX1R cells, Fluo-8 calcium, orexin A | hit rate 0.43% among 330,000 | inhibition, % at 5 µM | Fluo-8 calcium fluorescence | Orexin/Hypocretin receptor type 1 (Homo sapiens), O43613;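 active = inhibition above its plate's threshold, mean inhibition of all tested compounds on the plate plus 3 SD, cut at about 37% in these data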
# Target sequence (O43613 whole entry, looked up): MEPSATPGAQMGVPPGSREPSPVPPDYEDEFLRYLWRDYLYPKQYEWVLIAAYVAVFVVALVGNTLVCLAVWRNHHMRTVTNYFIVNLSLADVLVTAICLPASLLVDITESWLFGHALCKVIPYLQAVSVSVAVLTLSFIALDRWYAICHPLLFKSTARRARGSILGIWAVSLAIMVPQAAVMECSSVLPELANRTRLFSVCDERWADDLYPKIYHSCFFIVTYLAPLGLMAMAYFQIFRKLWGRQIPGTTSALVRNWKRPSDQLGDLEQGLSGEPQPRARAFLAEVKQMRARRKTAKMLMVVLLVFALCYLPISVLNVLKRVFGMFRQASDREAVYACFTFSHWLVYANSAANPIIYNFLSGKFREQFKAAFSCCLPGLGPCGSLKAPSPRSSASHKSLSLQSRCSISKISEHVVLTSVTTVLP
# GalR3 antagonist – GalR3 antagonists in HEK293 cells, primary screen, cell-based, fluorescence readout. HEK293 GalR3-CNG cAMP membrane potential fluorescence; galR3 body fused to GalR1 C-terminus. inhibition, % at 3 µM. hit rate 0.44% among 360,000. AID 651719, 2012;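 active = inhibition above the screen-wide average plus 3 SD, cut at about 13% in these data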;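 note: forskolin and galanin both at EC90 stimulate the cells; cAMP rise reported by CNG channel membrane potential dye signal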
# CHO parental Ca – ATP-evoked calcium signal inhibitors, parental CHO, primary screen, counter-screen for OX1R antagonist project, cell-based, fluorescence, Fluo-8 calcium dye; parental CHO-K1, ATP-induced calcium, Fluo-8 fluorescence; inhibition, % at 5.6 µM; hit rate 0.63% among 330,000; AID 463079, 2010;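 active = inhibition above that plate's mean sample inhibition plus 3 SD, cut at about 26% in these data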
#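 Test system: parental CHO cells; detection: calcium-sensitive Fluo-8 fluorescence; evaluation: percent inhibition of calcium signal; also added: ATP as calcium-mobilizing challenge; repeats: one well per compound; control set: ATP-challenged DMSO wells low, unchallenged DMSO wells high; compound: single nominal dose of 5.6 µM per compound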
# OX1R antag-2 – antagonists of human orexin 1 receptor (OX1R). Orexin/Hypocretin receptor type 1 (Homo sapiens), O43613. OX1R-expressing cells, FRET antagonist read-out. hit rate 1.8% among 330,000. inhibition, % at 6.6 µM; in the data active = inhibition mostly above about 38%, no sharp cut-off; inactive = mostly below about 40%
# OX1R HTRF conf – OX1R (HCRTR1) antagonists, confirmation, cell-based, HTRF | shares compounds with OX1R antag-2 | OX1R-expressing cells, HTRF antagonist assay | inhibition, % at 6.6 µM | hit rate 49% among 1,800; in the data active = inhibition above about 55%;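 note: CHO cells expressing OX1R stimulated with orexin A at about EC80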
# CHO-K1 HTRF – signal inhibition in parental CHO-K1 cells, counter-screen for OX1R antagonist project, cell-based, HTRF | shares compounds with OX1R antag-2 | HTRF counterscreen | hit rate 48% among 1,800 | inhibition, % at 6.6 µM; in the data active = inhibition above about 17%
# Hits are given with their value; 0 = inactive; - = no result shown; + = active, no number.
SMILES,GPR7 antagonist,OX1R antag-1,GalR3 antagonist,CHO parental Ca,OX1R antag-2,OX1R HTRF conf,CHO-K1 HTRF
Cc1ncsc1CCOC(=O)c1cccnc1,0,0,0,0,0,-,-
CCOC(=O)C1(CC)NC(c2cccc(F)c2)C2C(=O)N(CC)C(=O)C21 (configuration not stated),0,0,0,0,89,0,0
CNc1cccc(-c2ccccc2CO)n1,-,-,0,-,-,-,-
CN1C(=O)C(C)(C)c2cc(S(=O)(=O)N3CCCC3C(=O)NCc3ccc(F)cc3)ccc21 (configuration not stated),0,0,0,0,78,0,0
O=C(O)c1cccc(NC2=C(n3nnc4ccccc43)C(=O)c3ccccc3C2=O)c1,0,0,0,0,148.5,94.3,95.3
O=C(Nc1ccc(Cl)cc1)c1ccc2snnc2c1,0,0,-,0,0,-,-
O=C(O)CCCCCNc1ccc2nsnc2c1[N+](=O)[O-],0,0,0,0,117,74,112
COC(=O)Cn1c(=N)n(CCN2CCCCC2)c2ccccc21,0,0,0,0,96,0,0
C=CCSc1nnc2c(n1)OC(c1cccnc1)Nc1ccccc1-2 (configuration not stated),0,0,0,0,78,0,0
CC(=O)Nc1nonc1-c1nc2ccccc2n1CCC#N,0,0,0,0,0,-,-
CCc1nnc(NC(=O)c2ccc3c(=O)n4c(nc3c2)CCC4)s1,-,-,0,-,-,-,-
CCNC(=O)CON=C1c2ccccc2-c2ccccc21,0,0,0,0,0,-,-
CCCNC(=O)C(Cc1ccccc1)NS(=O)(=O)c1cccc2nsnc12 (configuration not stated),0,0,0,0,126,0,27
O=C(COC(=O)c1ccc(F)cc1F)Nc1cccc(S(=O)(=O)N2CCOCC2)c1,-,-,0,-,-,-,-
Cn1cc([N+](=O)[O-])c(C(=O)N/N=C/c2ccc([N+](=O)[O-])cc2)n1,0,0,0,0,110,0,58
O=C(CSc1nnc(NC(=O)C2CC(=O)N(c3ccc(F)cc3)C2)s1)NCC1CCCO1 (configuration not stated),0,0,0,0,0,-,-
CCOC(=O)c1sc(NC(=O)Nc2ccccc2Cl)cc1C,0,0,0,0,78,0,0
Cn1c(=O)c2nc(Cl)c(-c3ccccc3)nc2n(C)c1=O,0,0,0,0,86.7,0,80.5
CN(CC(=O)NC1CCCCC1)S(=O)(=O)c1cccc2nsnc12,0,0,0,0,94.9,55.7,36.6
O=C(c1ccccc1)N(Cc1ccccc1)Cc1ccccc1,0,0,0,0,0,-,-
C[C@H](NC(=O)C1(c2ccccc2)CCN(C(=O)OC(C)(C)C)CC1)C(=O)N[C@@H](C(=O)O)c1ccccc1,0,0,0,0,0,-,-
CCN(Cc1ccccc1)C(=O)COC(=O)c1cnc(C)cn1,0,0,0,0,0,-,-
COc1ccc(/C(O)=C2/C(=O)C(=O)N(CCN3CCOCC3)C2c2ccccn2)cc1OC (configuration not stated),0,0,0,0,135,0,28
Cc1ccc(NC(=O)COc2ccccc2)cc1S(=O)(=O)N1CCCCCC1,-,0,0,0,98,0,0
O=C(c1ccco1)N1CCN(C(=O)C2CCN(S(=O)(=O)c3cccc4nsnc34)CC2)CC1,0,0,0,0,100,0,47
SMILES,GPR7 antagonist,OX1R antag-1,GalR3 antagonist,CHO parental Ca,OX1R antag-2,OX1R HTRF conf,CHO-K1 HTRF
NC(=O)N=Nc1c(O)[nH]c2ccc([N+](=O)[O-])cc12,0,0,0,0,102,0,63
CCc1ccc(C2CC3C(CN2S(=O)(=O)c2ccc(C)cc2)[C@@H](O)C[C@@H](c2ccc(CC)cc2)N3S(=O)(=O)c2ccc(C)cc2)cc1 (some centres not stated),-,-,0,-,-,-,-
CCC(=O)NC1=C(Nc2ccc(N)cc2)C(=O)c2ccccc2C1=O,0,0,0,0,82,71,121
O=[N+]([O-])c1nn(-c2ccc(Cl)cc2)n(O)c1=NCc1ccncc1,0,0,0,0,84.3,0,53.7
CCOc1ccc(CCNC(=O)CS(=O)Cc2nc(-c3ccc(C)cc3)oc2C)cc1OCC (configuration not stated),0,0,0,0,0,-,-
COc1ccc(OC)c(/C=N/NC(=O)c2cc[n+](Cc3ccccc3)cc2)c1,0,0,0,0,108,64,46
Nc1ccn([C@@H]2O[C@H](C(=O)Nc3cc(C(F)(F)F)cc(C(F)(F)F)c3)[C@@H](O)[C@H]2O)c(=O)n1,-,-,0,-,-,-,-
CC(C)(C)C(=O)NC(=S)NNC(=O)c1ccncc1,0,0,0,0,0,-,-
CC1(C)N([O-])C2=C(c3ccccc3C2=O)[N+](=O)C1(C)C,0,0,0,0,169,56,66
O=[N+]([O-])c1ccc(N2CCCCC2)s1,0,0,0,0,100.7,0,70.2
O=C(N/N=C/C1CC=CCC1)c1ccc(O)cc1O (configuration not stated),0,0,0,0,0,-,-
O=C(c1cccs1)N1CCN(c2nc3ccccc3s2)CC1,0,0,0,0,87,0,0
C[C@H](CO)N1C[C@H](C)[C@H](CN(C)C(=O)Nc2ccc3c(c2)OCCO3)OCc2cnnn2CCCC1=O,-,-,0,-,-,-,-
O=C(NCC(c1cccs1)N1CCOCC1)c1cc([N+](=O)[O-])cc([N+](=O)[O-])c1 (configuration not stated),0,0,0,0,112,0,58
CCN(CC)C(=O)CSc1nnc2nnc3cc(C)ccc3n12,0,0,0,0,90.7,60.1,102.9
COCC(=O)Nc1cc(OC)cc(OC)c1,0,0,0,0,0,-,-
CCN(CC(=O)Nc1ccc(OC)cc1)C(=O)c1cccc(S(=O)(=O)N2CCN(c3ccccc3)CC2)c1,-,-,0,-,-,-,-
CCNC1=C(Cl)C(=O)c2ccccc2C1=O,0,0,0,0,178,58,93

# Screening data as filed in PubChem.
